Consider two compounds from publication PMC10099996 (Chembiochem, 2022).

The conditions of data set [1]: formation in vivo limits systemic applications; cited from earlier work.
For data set [2] the following is noted: degradation product of bacitracin A; cited from earlier work.
The subject of data set [3] is S. simulans 22. Briefly: MIC determination. Format: cell-based. As to conditions: Table 1; lysogeny broth (LB) supplemented with 0.3 mM ZnSO4; 37 °C, 18 h; visual inspection; median of a minimum of triplicates. The procedure, abridged:
(§1)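 Strains from glycerol stocks are grown overnight on blood agar at 37 °C. A single colony goes into TSB and grows at 37 °C to OD600 0.5, then is diluted 100-fold in ZnSO₄-supplemented LB to 10⁶ CFU mL⁻¹. Test compounds are 2-fold serially diluted in the same medium, in triplicate, and mixed with an equal volume of inoculum. Plates are sealed under breathable membranes and incubated 18 h at 37 °C, shaking at 600 rpm. MIC is read visually.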

The subject of data set [4] is E. faecium E980. The data set is described as follows: MIC determination. In kind it is cell-based. As to conditions: Table 1; lysogeny broth (LB) supplemented with 0.3 mM ZnSO4; 37 °C, 18 h; visual inspection; median of a minimum of triplicates. In short, it runs like this:
as §1

The test system of data set [5] is S. aureus ATCC 29213 (MSSA). Briefly: MIC determination. In kind it is cell-based. As to conditions: Table 1; lysogeny broth (LB) supplemented with 0.3 mM ZnSO4; 37 °C, 18 h; visual inspection; median of a minimum of triplicates. In short, it runs like this:
as §1

The subject of data set [6] is S. aureus USA300 (MRSA). Briefly: MIC determination. Format: cell-based. As to conditions: Table 1; lysogeny broth (LB) supplemented with 0.3 mM ZnSO4; 37 °C, 18 h; visual inspection; median of a minimum of triplicates. The procedure, abridged: as §1

In brackets after ≈: the same amount, converted by molar mass.

Take bacitracin F: the nephrotoxicity entry in data set [1] is “nephrotoxic”. Moreover, the antibiotic activity entry in data set [2] was “inactive”.
For the compound `CN[C@H](CC(C)C)C(=O)N[C@H]1C(=O)N[C@@H](CC(N)=O)C(=O)N[C@H]2C(=O)N[C@H]3C(=O)N[C@H](C(=O)N[C@H](C(=O)O)c4cc(O)cc(O)c4-c4cc3ccc4O)[C@H](O)c3ccc(c(Cl)c3)Oc3cc2cc(c3O[C@@H]2O[C@H](CO)[C@@H](O)[C@H](O)[C@H]2O[C@H]2C[C@](C)(N)[C@H](O)[C@H](C)O2)Oc2ccc(cc2Cl)[C@H]1O` [Vancomycin], the “MIC S. simulans 22” value in data set [3] is 0.5 µg/mL (≈ 0.345 µM). The “MIC E. faecium E980” value in data set [4] is 0.5 µg/mL (≈ 0.345 µM). Moreover, the “MIC S. aureus ATCC 29213 (MSSA)” value in data set [5] was 1 µg/mL (≈ 0.69 µM). Further, the “MIC S. aureus USA300 (MRSA)” value in data set [6] was determined as 2 µg/mL (≈ 1.38 µM).
